How the values were obtained:
Plasmepsin IV = Plasmepsin IV (Plasmodium falciparum 3D7, UniProt Q8IM16); assay: Inhibition constant against plasmepsin-4 of Plasmodium falciparum
Plasmepsin II = Plasmepsin II (Plasmodium falciparum, UniProt P46925); assay: Inhibition constant against plasmepsin-2 of Plasmodium falciparum 10 min using 3 uM of DABCYL-Glu-Arg-Nle-Phe-Le u-Ser-Phe-Pro-EDANS as substrate
How it was run: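 Pro-Plm II at 3 nM is self-activated by 40 min preincubation at room temperature in 100 mM sodium acetate pH 4.5, 10% glycerol, 0.01% Tween 20. Inhibitor in DMSO (1% final) is added before 3 µM FRET substrate, and the linear fluorescence increase is read over 10 min. IC50 is fitted to a competitive Langmuir isotherm and converted to Ki via IC50/(1+[S]/Km).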

Cathepsin D = Cathepsin D (Homo sapiens, UniProt P07339); assay: Inhibition constant against pro-cathepsin D (50 ng/mL) of human liver upon incubation at pH 4.5 for 10 min using DABCYL-Glu-Arg-Nle-Phe-Le u-Ser-Phe-Pro-EDANS as substrate
Chain of Cathepsin D (P07339 65-162 limits assumed): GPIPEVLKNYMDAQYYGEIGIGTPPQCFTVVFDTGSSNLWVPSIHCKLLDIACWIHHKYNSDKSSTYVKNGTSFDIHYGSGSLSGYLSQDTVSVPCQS
Chain of Cathepsin D (P07339 169-412 limits assumed): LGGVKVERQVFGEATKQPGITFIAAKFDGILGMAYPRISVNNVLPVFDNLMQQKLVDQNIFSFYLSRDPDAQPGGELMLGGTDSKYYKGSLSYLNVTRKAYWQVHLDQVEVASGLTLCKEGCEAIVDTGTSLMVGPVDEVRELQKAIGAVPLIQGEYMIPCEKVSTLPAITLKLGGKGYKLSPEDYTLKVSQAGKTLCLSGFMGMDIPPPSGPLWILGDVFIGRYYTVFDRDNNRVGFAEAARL
How it was run: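 Human liver pro-Cat D at 50 ng/mL is activated for 20 min at 37 °C in 100 mM sodium acetate pH 4.5, 10% glycerol, 0.01% Tween 20. Inhibitor in DMSO (1% final) precedes 3 µM FRET substrate, and the fluorescence increase is followed over a linear 10 min. IC50 is from a competitive Langmuir fit, and Ki = IC50/(1+[S]/Km), with Km from Michaelis–Menten.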

Plasmepsin I = Plasmepsin I (Plasmodium falciparum, UniProt P39898); assay: Inhibition constant against plasmepsin-1 of Plasmodium falciparum, 10 min using 3 uM of DABCYL-Glu-Arg-Nle-Phe-Le u-Ser-Phe-Pro-EDANS as substrate
Chain of Plasmepsin I (P39898 whole entry): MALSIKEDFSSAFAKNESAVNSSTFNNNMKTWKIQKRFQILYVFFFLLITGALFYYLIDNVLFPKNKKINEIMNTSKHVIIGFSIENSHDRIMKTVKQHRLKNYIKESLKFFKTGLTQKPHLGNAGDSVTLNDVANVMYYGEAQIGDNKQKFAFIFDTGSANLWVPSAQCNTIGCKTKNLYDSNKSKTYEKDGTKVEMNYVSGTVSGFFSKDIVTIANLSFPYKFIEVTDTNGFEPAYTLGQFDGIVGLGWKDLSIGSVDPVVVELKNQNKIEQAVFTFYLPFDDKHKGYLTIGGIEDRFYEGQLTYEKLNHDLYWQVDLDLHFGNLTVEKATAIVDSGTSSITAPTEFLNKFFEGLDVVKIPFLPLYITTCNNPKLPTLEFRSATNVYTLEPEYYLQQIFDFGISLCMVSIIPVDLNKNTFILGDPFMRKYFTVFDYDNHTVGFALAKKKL
How it was run: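 Recombinant Plm I, amount set to match Plm II catalytic activity, in 100 mM sodium acetate pH 4.5 with 10% glycerol and 0.01% Tween 20. DMSO inhibitor dilutions (1% final DMSO) are added, then 3 µM FRET substrate. Fluorescence rise is followed over a linear 10 min. IC50 comes from a Langmuir fit assuming competitive inhibition, and Ki = IC50/(1+[S]/Km), with Km from Michaelis–Menten.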

Chain of Plasmepsin IV (Q8IM16 whole entry): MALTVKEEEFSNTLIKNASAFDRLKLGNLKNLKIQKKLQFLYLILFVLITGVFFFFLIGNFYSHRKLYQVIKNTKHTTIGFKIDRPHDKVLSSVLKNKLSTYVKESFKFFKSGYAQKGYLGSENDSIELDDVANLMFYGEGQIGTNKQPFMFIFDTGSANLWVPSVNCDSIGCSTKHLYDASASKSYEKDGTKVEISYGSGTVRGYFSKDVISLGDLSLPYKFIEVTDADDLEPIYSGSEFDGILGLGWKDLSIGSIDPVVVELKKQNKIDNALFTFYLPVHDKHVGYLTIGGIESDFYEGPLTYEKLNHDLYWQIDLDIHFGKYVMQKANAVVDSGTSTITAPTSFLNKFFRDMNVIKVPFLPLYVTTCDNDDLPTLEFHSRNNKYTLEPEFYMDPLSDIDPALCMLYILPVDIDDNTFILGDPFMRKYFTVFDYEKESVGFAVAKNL
Chain of Plasmepsin II (P46925 whole entry): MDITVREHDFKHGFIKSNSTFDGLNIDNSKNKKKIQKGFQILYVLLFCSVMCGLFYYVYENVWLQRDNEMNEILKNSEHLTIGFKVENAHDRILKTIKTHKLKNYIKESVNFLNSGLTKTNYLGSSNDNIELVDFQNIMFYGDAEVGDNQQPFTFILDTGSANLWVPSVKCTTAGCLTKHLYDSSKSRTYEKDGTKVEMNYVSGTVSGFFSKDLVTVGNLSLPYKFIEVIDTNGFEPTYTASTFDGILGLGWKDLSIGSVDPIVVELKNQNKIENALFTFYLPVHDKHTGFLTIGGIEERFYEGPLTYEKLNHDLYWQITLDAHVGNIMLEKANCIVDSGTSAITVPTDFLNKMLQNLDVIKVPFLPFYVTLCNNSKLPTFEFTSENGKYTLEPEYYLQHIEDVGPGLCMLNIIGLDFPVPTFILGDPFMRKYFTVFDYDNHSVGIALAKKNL

Ki (Plasmepsin IV) [nM]	Ki (Plasmepsin II) [nM]	Ki (Cathepsin D) [nM]	Ki (Plasmepsin I) [nM]	SMILES
> 5000	–	–	–	C=CCO[C@@H](C(=O)N[C@H]1c2ccccc2C[C@H]1O)[C@H](O)[C@@H](O)[C@@H](OCC=C)C(=O)N[C@H]1c2ccccc2C[C@H]1O
–	2300	> 6000	1600	O=C(N[C@H]1c2ccccc2C[C@H]1O)[C@H](OC/C=C/Br)[C@H](O)[C@@H](O)[C@@H](OC/C=C/Br)c1nnc(CCCc2ccccc2)o1
–	> 5000	> 6000	> 3000	CC(C)(C)c1ccc(-c2nnc([C@H](OC/C=C/Br)[C@H](O)[C@@H](O)[C@@H](OC/C=C/Br)C(=O)N[C@H]3c4ccccc4C[C@H]3O)o2)cc1
–	161	> 6000	124	C=CCO[C@@H](C(=O)NNC(=O)CCc1ccccc1)[C@H](O)[C@@H](O)[C@@H](OCC=C)C(=O)N[C@H]1c2ccccc2C[C@H]1O
–	168	> 6000	261	O=C(NNC(=O)[C@H](OC/C=C/Br)[C@H](O)[C@@H](O)[C@@H](OC/C=C/Br)C(=O)N[C@H]1c2ccccc2C[C@H]1O)c1ccccc1
–	2100	> 6000	> 3000	O=C(N[C@H]1c2ccccc2C[C@H]1O)[C@H](OC/C=C/Br)[C@H](O)[C@@H](O)[C@@H](OC/C=C/Br)c1nnc(Cc2ccccc2)o1
–	14	> 6000	31	O=C(Cc1ccccc1)NNC(=O)[C@H](OC/C=C/Br)[C@H](O)[C@@H](O)[C@@H](OC/C=C/Br)C(=O)N[C@H]1c2ccccc2C[C@H]1O
–	586	> 6000	1090	CN1CCN(CCC(=O)NNC(=O)[C@H](OC/C=C/Br)[C@H](O)[C@@H](O)[C@@H](OC/C=C/Br)C(=O)N[C@H]2c3ccccc3C[C@H]2O)CC1
–	1300	> 6000	2000	O=C(CCN1CCOCC1)NNC(=O)[C@H](OC/C=C/Br)[C@H](O)[C@@H](O)[C@@H](OC/C=C/Br)C(=O)N[C@H]1c2ccccc2C[C@H]1O
–	> 5000	> 6000	> 3000	Cc1nnc([C@H](OC/C=C/Br)[C@H](O)[C@@H](O)[C@@H](OC/C=C/Br)C(=O)N[C@H]2c3ccccc3C[C@H]2O)o1
–	> 5000	> 6000	> 3000	Cc1n[nH]c([C@H](OC/C=C/Br)[C@H](O)[C@@H](O)[C@@H](OC/C=C/Br)C(=O)N[C@H]2c3ccccc3C[C@H]2O)n1
–	> 5000	> 6000	> 3000	CC(=O)NNC(=O)[C@H](OC/C=C/Br)[C@H](O)[C@@H](O)[C@@H](OC/C=C/Br)C(=O)NNC(C)=O
–	> 5000	> 6000	> 3000	Cc1nnc([C@H](OC/C=C/Br)[C@H](O)[C@@H](O)[C@@H](OC/C=C/Br)c2nnc(C)o2)o1
–	10	> 6000	11	O=C(CCCc1ccccc1)NNC(=O)[C@H](OC/C=C/Br)[C@H](O)[C@@H](O)[C@@H](OC/C=C/Br)C(=O)N[C@H]1c2ccccc2C[C@H]1O
–	6	> 6000	19	O=C(CCc1c[nH]c2ccccc12)NNC(=O)[C@H](OC/C=C/Br)[C@H](O)[C@@H](O)[C@@H](OC/C=C/Br)C(=O)N[C@H]1c2ccccc2C[C@H]1O
–	142	> 6000	198	CC(C)(C)c1ccc(C(=O)NNC(=O)[C@H](OC/C=C/Br)[C@H](O)[C@@H](O)[C@@H](OC/C=C/Br)C(=O)N[C@H]2c3ccccc3C[C@H]2O)cc1
–	145	1200	38	CC(=O)c1ccc(/C=C/CO[C@@H](C(=O)NNC(=O)CCc2ccccc2)[C@H](O)[C@@H](O)[C@@H](OC/C=C/c2ccc(C(C)=O)cc2)C(=O)N[C@H]2c3ccccc3C[C@H]2O)cc1
–	11	800	6	O=C(CCc1ccccc1)NNC(=O)[C@H](OC/C=C/c1ccc2c(c1)OCO2)[C@H](O)[C@@H](O)[C@@H](OC/C=C/c1ccc2c(c1)OCO2)C(=O)N[C@H]1c2ccccc2C[C@H]1O
35	> 5000	> 6000	> 3000	CC(C)(C)c1ccc(-c2nnc([C@H](OC/C=C/Br)[C@H](O)[C@@H](O)[C@@H](OC/C=C/Br)c3nnc(-c4ccc(C(C)(C)C)cc4)o3)o2)cc1
–	3400	> 6000	> 3000	O=C(N[C@H]1c2ccccc2C[C@H]1O)[C@H](OC/C=C/Br)[C@H](O)[C@@H](O)[C@@H](OC/C=C/Br)c1nnc(-c2ccccc2)o1
–	359	> 6000	698	CC(=O)NNC(=O)[C@H](OC/C=C/Br)[C@H](O)[C@@H](O)[C@@H](OC/C=C/Br)C(=O)N[C@H]1c2ccccc2C[C@H]1O
478	1500	3000	1840	CC(C)(C)c1ccc(C(=O)NNC(=O)[C@H](OC/C=C/Br)[C@H](O)[C@@H](O)[C@@H](OC/C=C/Br)C(=O)NNC(=O)c2ccc(C(C)(C)C)cc2)cc1
–	2900	> 6000	> 3000	O=C(N[C@H]1c2ccccc2C[C@H]1O)[C@H](OC/C=C/Br)[C@H](O)[C@@H](O)[C@@H](OC/C=C/Br)c1nnc(CCc2ccccc2)o1
–	7	> 6000	9	O=C(CCc1ccccc1)NNC(=O)[C@H](OC/C=C/Br)[C@H](O)[C@@H](O)[C@@H](OC/C=C/Br)C(=O)N[C@H]1c2ccccc2C[C@H]1O

— ChEMBL document CHEMBL1141092, “Synthesis of malarial plasmepsin inhibitors and prediction of binding modes by molecular dynamics simulations” (J Med Chem, 2005)
